ChEMBL document CHEMBL1165965, “Synthesis and structure-activity relationships of 1,2,3,4-tetrahydropyrido[2,3-b]pyrazines as potent and selective inhibitors of the anaplastic lymphoma kinase” (Bioorg Med Chem, 2010)

Tests used:
[1] = molecular target: T1, Ephrin type-B receptor 1 (Homo sapiens) (UniProt P54762); experiment: Inhibition of EPHB1 at 1 uM
T1 sequence (whole entry): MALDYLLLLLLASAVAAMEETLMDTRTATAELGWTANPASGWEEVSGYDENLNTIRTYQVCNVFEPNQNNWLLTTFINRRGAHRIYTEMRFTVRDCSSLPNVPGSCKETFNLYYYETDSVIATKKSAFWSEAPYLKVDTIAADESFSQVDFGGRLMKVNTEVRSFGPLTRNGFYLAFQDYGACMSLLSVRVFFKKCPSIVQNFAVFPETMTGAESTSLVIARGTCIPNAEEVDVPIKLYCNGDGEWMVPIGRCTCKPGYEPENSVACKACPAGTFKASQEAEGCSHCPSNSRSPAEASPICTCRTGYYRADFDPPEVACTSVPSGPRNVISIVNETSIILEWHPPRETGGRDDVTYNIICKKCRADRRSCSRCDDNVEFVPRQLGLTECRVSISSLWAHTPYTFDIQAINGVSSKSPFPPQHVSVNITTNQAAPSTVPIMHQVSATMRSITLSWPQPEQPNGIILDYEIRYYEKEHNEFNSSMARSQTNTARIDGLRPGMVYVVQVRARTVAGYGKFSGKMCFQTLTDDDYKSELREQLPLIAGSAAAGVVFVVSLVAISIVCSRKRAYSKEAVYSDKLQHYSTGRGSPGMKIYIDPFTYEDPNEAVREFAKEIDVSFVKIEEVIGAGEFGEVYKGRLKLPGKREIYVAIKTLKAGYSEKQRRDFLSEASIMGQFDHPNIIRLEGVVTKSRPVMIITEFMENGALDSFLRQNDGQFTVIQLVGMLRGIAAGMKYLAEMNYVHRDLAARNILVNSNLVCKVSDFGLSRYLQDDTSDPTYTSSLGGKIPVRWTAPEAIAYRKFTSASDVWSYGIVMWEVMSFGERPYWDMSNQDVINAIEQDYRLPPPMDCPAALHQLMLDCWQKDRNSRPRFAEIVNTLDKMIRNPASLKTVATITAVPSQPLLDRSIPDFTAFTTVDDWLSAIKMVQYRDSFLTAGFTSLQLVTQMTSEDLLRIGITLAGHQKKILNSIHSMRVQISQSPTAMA
Summary of the method: (§1)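 Single-concentration screen using Ambit Bioscience KINOMEscan technology across a panel of 250–400 kinases. Per-kinase inhibition from this screen was summarized as S(90), the fraction of kinases inhibited by more than 90%.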

[2] = molecular target: Cyclin-dependent kinase 19 (Homo sapiens) (UniProt Q9BWU1); experiment: Inhibition of CDK11 at 1 uM
[3] = molecular target: Serine/threonine-protein kinase 25 (Homo sapiens) (UniProt O00506); experiment: Inhibition of YSK1 at 1 uM
[4] = molecular target: T2, Ephrin type-B receptor 3 (Homo sapiens) (UniProt P54753); experiment: Inhibition of EPHB3 at 1 uM; summary of the method: as §1
T2 sequence (whole entry): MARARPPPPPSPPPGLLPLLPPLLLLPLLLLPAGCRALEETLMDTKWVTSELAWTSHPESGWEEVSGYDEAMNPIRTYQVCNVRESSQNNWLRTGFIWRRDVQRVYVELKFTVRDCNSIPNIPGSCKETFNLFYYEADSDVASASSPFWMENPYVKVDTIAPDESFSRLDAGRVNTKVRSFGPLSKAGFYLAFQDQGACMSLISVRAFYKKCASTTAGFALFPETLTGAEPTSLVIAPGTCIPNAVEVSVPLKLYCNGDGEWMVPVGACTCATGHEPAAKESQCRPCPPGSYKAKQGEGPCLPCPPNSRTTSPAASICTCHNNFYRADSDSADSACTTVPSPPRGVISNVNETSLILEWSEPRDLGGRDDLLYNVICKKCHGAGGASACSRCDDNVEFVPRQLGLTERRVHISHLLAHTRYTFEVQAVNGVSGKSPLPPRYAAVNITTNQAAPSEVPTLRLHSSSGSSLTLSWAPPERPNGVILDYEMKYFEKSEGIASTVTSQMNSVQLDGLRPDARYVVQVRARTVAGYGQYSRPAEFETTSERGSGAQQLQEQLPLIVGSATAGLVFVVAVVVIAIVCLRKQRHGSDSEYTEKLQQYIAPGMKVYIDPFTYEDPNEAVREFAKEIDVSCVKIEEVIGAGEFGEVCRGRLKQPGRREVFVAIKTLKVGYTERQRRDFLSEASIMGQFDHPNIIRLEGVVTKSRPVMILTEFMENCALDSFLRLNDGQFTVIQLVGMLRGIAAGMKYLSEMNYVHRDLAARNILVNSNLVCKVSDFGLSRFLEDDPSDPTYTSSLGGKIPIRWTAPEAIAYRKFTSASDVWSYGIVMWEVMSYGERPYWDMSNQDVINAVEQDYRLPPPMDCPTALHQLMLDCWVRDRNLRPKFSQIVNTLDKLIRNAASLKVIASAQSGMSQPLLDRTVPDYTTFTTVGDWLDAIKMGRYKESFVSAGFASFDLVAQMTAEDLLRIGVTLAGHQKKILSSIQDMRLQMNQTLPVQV

[5] = molecular target: Tyrosine-protein kinase receptor UFO (Homo sapiens) (UniProt P30530); experiment: Inhibition of AXL at 1 uM
Summary of the method: (§2)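 Ambit KINOMEscan screen at a single concentration across a 250–400 kinase panel, recorded as percent inhibition. Selectivity was expressed as S(90), the fraction of kinases inhibited >90%.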

[6] = molecular target: Cyclin-dependent kinase 5 (Homo sapiens) (UniProt Q00535); experiment: Inhibition of CDK5 at 1 uM; summary of the method: as §2
[7] = molecular target: Receptor tyrosine-protein kinase erbB-2 (Homo sapiens) (UniProt P04626); experiment: Inhibition of ERBB2 at 1 uM; summary of the method: as §1
[8] = molecular target: Phosphatidylinositol 4-phosphate 3-kinase C2 domain-containing subunit beta (Homo sapiens) (UniProt O00750); experiment: Inhibition of PIK3C2B at 1 uM
Phosphatidylinositol 4-phosphate 3-kinase C2 domain-containing subunit beta (Homo sapiens), sequence (O00750 whole entry, the tested form may be a part): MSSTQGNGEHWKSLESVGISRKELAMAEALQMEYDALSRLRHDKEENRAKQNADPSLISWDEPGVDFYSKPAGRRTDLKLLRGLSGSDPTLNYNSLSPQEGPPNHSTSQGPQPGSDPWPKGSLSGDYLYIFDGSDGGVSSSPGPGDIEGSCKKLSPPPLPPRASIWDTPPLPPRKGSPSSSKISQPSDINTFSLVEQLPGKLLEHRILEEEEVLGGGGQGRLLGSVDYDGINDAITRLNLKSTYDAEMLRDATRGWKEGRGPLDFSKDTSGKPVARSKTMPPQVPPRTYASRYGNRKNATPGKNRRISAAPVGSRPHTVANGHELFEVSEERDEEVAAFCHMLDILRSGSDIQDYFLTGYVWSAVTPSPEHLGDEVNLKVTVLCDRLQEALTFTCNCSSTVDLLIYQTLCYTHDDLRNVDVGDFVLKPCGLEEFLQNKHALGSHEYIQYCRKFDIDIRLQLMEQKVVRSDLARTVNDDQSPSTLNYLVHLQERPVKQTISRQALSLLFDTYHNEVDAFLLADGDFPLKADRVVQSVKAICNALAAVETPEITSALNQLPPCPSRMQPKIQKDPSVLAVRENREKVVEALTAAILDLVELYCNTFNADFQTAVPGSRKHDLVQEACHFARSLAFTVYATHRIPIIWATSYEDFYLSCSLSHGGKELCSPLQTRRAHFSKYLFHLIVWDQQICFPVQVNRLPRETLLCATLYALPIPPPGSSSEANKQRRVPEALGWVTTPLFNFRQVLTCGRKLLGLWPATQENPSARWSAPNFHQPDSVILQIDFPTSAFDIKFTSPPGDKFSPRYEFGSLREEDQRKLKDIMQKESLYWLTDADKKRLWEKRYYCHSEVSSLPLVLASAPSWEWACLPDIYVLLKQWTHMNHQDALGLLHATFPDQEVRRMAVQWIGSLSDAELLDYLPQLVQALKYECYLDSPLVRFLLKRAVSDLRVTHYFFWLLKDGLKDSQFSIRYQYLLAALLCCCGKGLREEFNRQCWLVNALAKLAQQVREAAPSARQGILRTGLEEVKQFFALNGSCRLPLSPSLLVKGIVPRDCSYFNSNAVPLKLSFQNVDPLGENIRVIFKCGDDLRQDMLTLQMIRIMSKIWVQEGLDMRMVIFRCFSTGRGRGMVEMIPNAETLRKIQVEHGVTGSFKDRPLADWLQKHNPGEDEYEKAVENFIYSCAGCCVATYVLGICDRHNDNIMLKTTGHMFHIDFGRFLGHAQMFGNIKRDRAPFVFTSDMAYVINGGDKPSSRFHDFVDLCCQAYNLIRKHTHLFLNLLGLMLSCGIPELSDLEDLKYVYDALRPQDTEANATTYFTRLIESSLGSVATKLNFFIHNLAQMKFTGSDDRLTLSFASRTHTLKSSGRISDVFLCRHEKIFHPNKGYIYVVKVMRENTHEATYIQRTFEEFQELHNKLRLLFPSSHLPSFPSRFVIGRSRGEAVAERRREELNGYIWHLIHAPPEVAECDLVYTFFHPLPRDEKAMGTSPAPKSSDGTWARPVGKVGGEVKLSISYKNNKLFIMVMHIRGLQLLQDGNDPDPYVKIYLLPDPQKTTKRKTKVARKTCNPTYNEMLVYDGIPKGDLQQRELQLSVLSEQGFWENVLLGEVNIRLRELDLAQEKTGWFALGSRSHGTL

Receptor tyrosine-protein kinase erbB-2 (Homo sapiens), sequence (P04626 whole entry, the tested form may be a part): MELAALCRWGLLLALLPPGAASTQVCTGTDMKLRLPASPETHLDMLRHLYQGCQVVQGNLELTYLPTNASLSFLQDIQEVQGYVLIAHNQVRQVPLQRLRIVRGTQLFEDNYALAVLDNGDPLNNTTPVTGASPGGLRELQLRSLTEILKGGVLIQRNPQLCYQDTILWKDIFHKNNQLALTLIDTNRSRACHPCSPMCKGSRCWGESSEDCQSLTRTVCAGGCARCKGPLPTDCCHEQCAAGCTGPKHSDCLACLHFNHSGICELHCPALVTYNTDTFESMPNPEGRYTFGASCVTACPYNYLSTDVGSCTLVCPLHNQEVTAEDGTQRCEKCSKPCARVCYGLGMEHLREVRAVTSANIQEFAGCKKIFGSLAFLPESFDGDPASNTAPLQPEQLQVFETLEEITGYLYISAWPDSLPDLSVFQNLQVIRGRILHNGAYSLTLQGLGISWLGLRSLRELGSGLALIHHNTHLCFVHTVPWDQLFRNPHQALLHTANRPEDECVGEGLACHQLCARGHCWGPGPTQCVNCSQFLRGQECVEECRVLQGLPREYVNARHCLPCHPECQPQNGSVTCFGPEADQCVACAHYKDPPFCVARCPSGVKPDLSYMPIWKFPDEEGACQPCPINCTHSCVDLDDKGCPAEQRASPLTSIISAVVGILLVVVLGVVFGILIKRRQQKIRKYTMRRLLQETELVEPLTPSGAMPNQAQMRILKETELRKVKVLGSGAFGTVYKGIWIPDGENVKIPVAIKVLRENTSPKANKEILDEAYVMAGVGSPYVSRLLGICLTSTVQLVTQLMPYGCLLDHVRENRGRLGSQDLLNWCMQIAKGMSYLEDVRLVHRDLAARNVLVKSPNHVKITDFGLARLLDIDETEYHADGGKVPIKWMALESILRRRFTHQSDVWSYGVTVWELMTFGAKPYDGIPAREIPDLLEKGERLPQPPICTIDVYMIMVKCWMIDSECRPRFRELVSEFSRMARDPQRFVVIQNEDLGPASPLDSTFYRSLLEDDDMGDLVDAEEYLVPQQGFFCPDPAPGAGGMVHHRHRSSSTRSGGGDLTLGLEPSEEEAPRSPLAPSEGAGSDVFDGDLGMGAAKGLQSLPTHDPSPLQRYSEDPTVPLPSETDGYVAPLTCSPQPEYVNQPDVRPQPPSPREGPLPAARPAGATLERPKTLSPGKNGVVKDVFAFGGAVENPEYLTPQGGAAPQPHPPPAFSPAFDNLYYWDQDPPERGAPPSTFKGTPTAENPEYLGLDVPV
Cyclin-dependent kinase 5 (Homo sapiens), sequence (Q00535 whole entry, looked up): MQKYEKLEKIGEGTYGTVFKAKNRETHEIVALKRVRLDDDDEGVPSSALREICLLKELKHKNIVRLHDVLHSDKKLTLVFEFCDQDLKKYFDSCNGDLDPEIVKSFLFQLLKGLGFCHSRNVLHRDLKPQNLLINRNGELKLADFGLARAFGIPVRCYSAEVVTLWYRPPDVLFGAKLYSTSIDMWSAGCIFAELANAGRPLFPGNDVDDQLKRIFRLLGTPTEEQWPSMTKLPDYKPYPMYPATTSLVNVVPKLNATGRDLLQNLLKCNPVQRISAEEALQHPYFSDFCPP
Serine/threonine-protein kinase 25 (Homo sapiens), sequence (O00506 whole entry, looked up): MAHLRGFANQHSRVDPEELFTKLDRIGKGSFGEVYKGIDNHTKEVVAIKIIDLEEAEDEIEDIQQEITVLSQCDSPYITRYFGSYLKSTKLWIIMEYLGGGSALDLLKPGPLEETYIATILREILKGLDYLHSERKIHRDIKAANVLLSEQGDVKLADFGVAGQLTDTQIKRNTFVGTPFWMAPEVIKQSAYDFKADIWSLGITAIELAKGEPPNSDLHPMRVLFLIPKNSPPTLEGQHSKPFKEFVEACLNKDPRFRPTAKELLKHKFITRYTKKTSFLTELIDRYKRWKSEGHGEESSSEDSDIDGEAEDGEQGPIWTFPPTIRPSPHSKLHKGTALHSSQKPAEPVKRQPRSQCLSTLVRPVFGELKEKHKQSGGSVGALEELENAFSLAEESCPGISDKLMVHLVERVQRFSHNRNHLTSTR
Tyrosine-protein kinase receptor UFO (Homo sapiens), sequence (P30530 whole entry): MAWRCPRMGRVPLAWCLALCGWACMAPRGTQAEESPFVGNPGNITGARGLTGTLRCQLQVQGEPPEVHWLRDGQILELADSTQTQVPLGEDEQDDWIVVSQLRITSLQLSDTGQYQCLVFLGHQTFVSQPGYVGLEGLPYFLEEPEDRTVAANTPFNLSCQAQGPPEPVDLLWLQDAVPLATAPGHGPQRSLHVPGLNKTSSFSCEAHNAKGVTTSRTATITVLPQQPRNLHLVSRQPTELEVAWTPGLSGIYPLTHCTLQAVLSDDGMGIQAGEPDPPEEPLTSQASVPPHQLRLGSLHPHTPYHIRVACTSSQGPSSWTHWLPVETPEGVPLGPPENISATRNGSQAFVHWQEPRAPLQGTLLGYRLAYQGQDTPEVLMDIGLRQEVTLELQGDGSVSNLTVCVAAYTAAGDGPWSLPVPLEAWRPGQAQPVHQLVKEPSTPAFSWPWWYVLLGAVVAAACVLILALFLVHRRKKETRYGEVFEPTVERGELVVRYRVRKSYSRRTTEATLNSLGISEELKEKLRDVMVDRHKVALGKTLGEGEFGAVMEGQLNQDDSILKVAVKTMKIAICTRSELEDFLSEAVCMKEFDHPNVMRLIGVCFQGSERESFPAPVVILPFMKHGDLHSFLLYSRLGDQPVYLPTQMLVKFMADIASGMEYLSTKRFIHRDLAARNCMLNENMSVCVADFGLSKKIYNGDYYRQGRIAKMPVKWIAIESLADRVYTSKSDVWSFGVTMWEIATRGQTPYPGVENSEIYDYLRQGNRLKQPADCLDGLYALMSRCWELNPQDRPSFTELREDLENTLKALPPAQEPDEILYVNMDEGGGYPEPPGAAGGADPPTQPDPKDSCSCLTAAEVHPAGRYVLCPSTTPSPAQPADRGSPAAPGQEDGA
Cyclin-dependent kinase 19 (Homo sapiens), sequence (Q9BWU1 whole entry): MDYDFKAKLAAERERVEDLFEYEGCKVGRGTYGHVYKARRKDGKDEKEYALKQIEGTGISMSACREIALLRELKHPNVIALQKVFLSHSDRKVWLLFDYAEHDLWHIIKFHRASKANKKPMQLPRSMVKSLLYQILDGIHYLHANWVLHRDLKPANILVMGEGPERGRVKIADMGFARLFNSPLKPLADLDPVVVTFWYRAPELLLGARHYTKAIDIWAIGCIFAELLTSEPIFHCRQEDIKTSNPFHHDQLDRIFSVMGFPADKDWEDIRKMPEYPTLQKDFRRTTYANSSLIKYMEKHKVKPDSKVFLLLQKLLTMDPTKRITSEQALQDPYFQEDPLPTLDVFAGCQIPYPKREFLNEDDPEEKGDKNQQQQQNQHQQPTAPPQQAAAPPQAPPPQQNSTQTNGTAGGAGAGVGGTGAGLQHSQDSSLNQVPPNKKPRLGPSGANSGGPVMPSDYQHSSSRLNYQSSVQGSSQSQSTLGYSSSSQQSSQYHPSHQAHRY

inhibition [1] [%] | inhibition [2] [%] | inhibition [3] [%] | inhibition [4] [%] | inhibition [5] [%] | inhibition [6] [%] | inhibition [7] [%] | inhibition [8] [%] | Structure (SMILES)
< 50 | < 50 | < 50 | < 50 | < 50 | < 50 | < 50 | < 50 | CC(=O)N1CCN(c2cc(-c3cnc4c(c3)N(Cc3cc(Cl)ccc3C(F)(F)F)CCN4)ccn2)CC1
< 50 |  |  | < 50 | < 50 | < 50 | < 50 |  | O=C(O)c1ccc(-c2cnc3c(c2)N(Cc2cc(Cl)ccc2C(F)(F)F)CCN3)cc1
< 50 |  |  | < 50 | < 50 | < 50 | < 50 |  | O=C(c1ccc(-c2cnc3c(c2)N(Cc2cc(Cl)ccc2C(F)(F)F)CCN3)cc1)N1CCCCC1
< 50 | < 50 | < 50 | < 50 | < 50 | < 50 | < 50 | < 50 | CN1CCN(c2ccc(-c3cnc4c(c3)N(Cc3cc(Cl)ccc3C(F)(F)F)CCN4)cn2)CC1
< 50 | < 50 | < 50 | < 50 | < 50 | < 50 | < 50 | < 50 | CN1CCN(c2ccc(-c3cnc4c(c3)N(Cc3cc(F)ccc3F)CCN4)cn2)CC1
< 50 | < 50 | < 50 | < 50 | < 50 | < 50 | < 50 | < 50 | CN1CCN(c2ccc(-c3cnc4c(c3)N(Cc3cc(Cl)ccc3Cl)CCN4)cn2)CC1
< 50 |  |  | < 50 | < 50 | < 50 | < 50 |  | COC1CCN(C(=O)c2ccc(-c3cnc4c(c3)N(Cc3cc(Cl)ccc3C(F)(F)F)CCN4)cc2)CC1
< 50 | < 50 | < 50 | < 50 | < 50 | < 50 | < 50 | < 50 | CN1CCN(c2ccc(-c3cnc4c(c3)N(Cc3c(F)ccc(F)c3Cl)CCN4)cn2)CC1
< 50 | < 50 | < 50 | < 50 | < 50 | < 50 | < 50 | < 50 | FC(F)(F)c1ccc(Cl)cc1CN1CCNc2ncc(-c3ccnc(N4CCNCC4)c3)cc21
< 50 |  |  | < 50 | 93 | < 50 | < 50 |  | O=C(c1ccc(-c2cnc3c(c2)N(Cc2cc(Cl)ccc2C(F)(F)F)CCN3)cc1)N1CCC(N2CCCC2)CC1
